Measured values: ChEMBL document CHEMBL3739379, “Anti-Candida activity and cytotoxicity of a large library of new N-substituted-1,3-thiazolidin-4-one derivatives” (Eur J Med Chem, 2016)
In brackets after ≈: the same amount, converted by molar mass.

tested on: Proteus mirabilis; assay: Antibacterial activity against Proteus mirabilis after 18 to 22 hrs by broth microdilution method; type: functional; settings: not given
Method in brief: (§1)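 Broth microdilution per NCCLS in Mueller-Hinton II broth; isolates subcultured for purity. Compounds dissolved in DMSO, serial dilutions 256 to 0.5 µg/mL; inoculum 10^5/mL. Controls: organism without compound, medium only. Incubation 18 to 22 h at 35 °C. MIC is the lowest concentration giving complete growth inhibition, read by unaided eye.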

| SMILES | MIC |
| --- | --- |
| C/C(CC(C)C)=N\N=C1/SCC(=O)N1Cc1ccc([N+](=O)[O-])cc1 | > 256 µg/mL |
| C/C(CC(C)C)=N\N=C1/SCC(=O)N1Cc1cccc2ccccc12 | > 256 µg/mL |

tested on: not listed separately; assay: Cytotoxicity against human Hep2 cells assessed as cell survival at 50 ug/ml after 24 hrs by trypan blue exclusion test (reference value: 87 to 94%); type: cell-based, HEp-2; settings: read-out: Survival

| SMILES | viability at 24 h, 50 ug/ml |
| --- | --- |
| C/C(CC(C)C)=N\N=C1/SCC(=O)N1Cc1ccc([N+](=O)[O-])cc1 | 0% |
| C/C(CC(C)C)=N\N=C1/SCC(=O)N1Cc1cccc2ccccc12 | 73.6% |

tested on: Staphylococcus aureus; assay: Antibacterial activity against Staphylococcus aureus after 18 to 22 hrs by broth microdilution method; type: functional; settings: not given; method in brief: as §1

| SMILES | MIC |
| --- | --- |
| C/C(CC(C)C)=N\N=C1/SCC(=O)N1Cc1ccc([N+](=O)[O-])cc1 | > 256 µg/mL |
| C/C(CC(C)C)=N\N=C1/SCC(=O)N1Cc1cccc2ccccc12 | > 256 µg/mL |

tested on: Candida albicans; assay: Antifungal activity against Candida albicans clinical isolate after 24 hrs by sabouraud dextrose broth based microdilution method; type: functional; settings: not given
Method in brief: (§2)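 Clinical isolates identified by conventional methods and subcultured for purity. Broth microdilution per NCCLS in Sabouraud dextrose broth; compounds dissolved in DMSO and serially diluted; inoculum 10^3/mL. Controls: fungi without compound, medium only. Incubated 24 h at 37 °C. MIC is the lowest concentration with complete growth inhibition by unaided eye. Values are geometric means over isolates per species.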

| SMILES | MIC |
| --- | --- |
| C/C(CC(C)C)=N\N=C1/SCC(=O)N1Cc1ccc([N+](=O)[O-])cc1 | 1 µg/mL (≈ 2.87 µM) |
| C/C(CC(C)C)=N\N=C1/SCC(=O)N1Cc1cccc2ccccc12 | 4 µg/mL (≈ 11.3 µM) |

tested on: Pichia kudriavzevii; assay: Antifungal activity against Candida krusei clinical isolate after 24 hrs by sabouraud dextrose broth based microdilution method; type: functional; settings: not given; method in brief: as §2

| SMILES | MIC |
| --- | --- |
| C/C(CC(C)C)=N\N=C1/SCC(=O)N1Cc1ccc([N+](=O)[O-])cc1 | 2 µg/mL (≈ 5.74 µM) |
| C/C(CC(C)C)=N\N=C1/SCC(=O)N1Cc1cccc2ccccc12 | 2 µg/mL (≈ 5.66 µM) |

tested on: not listed separately; assay: Cytotoxicity against human Hep2 cells assessed as cell survival at 0.5 ug/ml after 24 hrs by trypan blue exclusion test (reference value: 87 to 94%); type: cell-based, HEp-2; settings: read-out: Survival

| SMILES | viability at 24 h, 0.5 ug/ml |
| --- | --- |
| C/C(CC(C)C)=N\N=C1/SCC(=O)N1Cc1ccc([N+](=O)[O-])cc1 | 92.5% |
| C/C(CC(C)C)=N\N=C1/SCC(=O)N1Cc1cccc2ccccc12 | 91% |

tested on: [Candida] sake; assay: Antifungal activity against Candida sake clinical isolate after 24 hrs by sabouraud dextrose broth based microdilution method; type: functional; settings: Fermentozyma sake; method in brief: as §2

| SMILES | MIC |
| --- | --- |
| C/C(CC(C)C)=N\N=C1/SCC(=O)N1Cc1ccc([N+](=O)[O-])cc1 | 4 µg/mL (≈ 11.5 µM) |
| C/C(CC(C)C)=N\N=C1/SCC(=O)N1Cc1cccc2ccccc12 | 4 µg/mL (≈ 11.3 µM) |

tested on: Escherichia coli; assay: Antibacterial activity against Escherichia coli at after 18 to 22 hrs by broth microdilution method; type: functional; settings: not given; method in brief: as §1

| SMILES | MIC |
| --- | --- |
| C/C(CC(C)C)=N\N=C1/SCC(=O)N1Cc1ccc([N+](=O)[O-])cc1 | > 256 µg/mL |
| C/C(CC(C)C)=N\N=C1/SCC(=O)N1Cc1cccc2ccccc12 | > 256 µg/mL |

tested on: not listed separately; assay: Selectivity index, ratio of CC50 for human Hep2 cells to MIC for Candida glabrata; parameters: species or system HEp-2; settings: not given
Method in brief: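 Ratio of CC50 from the 24 h Trypan blue assay on Hep2 cells to the MIC against C. glabrata from the 24 h, 37 °C Sabouraud broth microdilution.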

| SMILES | Selectivity Index |
| --- | --- |
| C/C(CC(C)C)=N\N=C1/SCC(=O)N1Cc1cccc2ccccc12 | 95 |

tested on: Nakaseomyces glabratus; assay: Antifungal activity against Candida glabrata clinical isolate after 24 hrs by sabouraud dextrose broth based microdilution method; type: functional; settings: not given; method in brief: as §2

| SMILES | MIC |
| --- | --- |
| C/C(CC(C)C)=N\N=C1/SCC(=O)N1Cc1ccc([N+](=O)[O-])cc1 | 1 µg/mL (≈ 2.87 µM) |
| C/C(CC(C)C)=N\N=C1/SCC(=O)N1Cc1cccc2ccccc12 | 1 µg/mL (≈ 2.83 µM) |

tested on: Enterococcus faecalis; assay: Antibacterial activity against […] faecalis after 18 to 22 hrs by broth microdilution method; type: functional; settings: not given; method in brief: as §1

| SMILES | MIC |
| --- | --- |
| C/C(CC(C)C)=N\N=C1/SCC(=O)N1Cc1ccc([N+](=O)[O-])cc1 | > 256 µg/mL |
| C/C(CC(C)C)=N\N=C1/SCC(=O)N1Cc1cccc2ccccc12 | > 256 µg/mL |

tested on: Staphylococcus warneri; assay: Antibacterial activity against Staphylococcus warneri after 18 to 22 hrs by broth microdilution method; type: functional; settings: not given; method in brief: as §1

| SMILES | MIC |
| --- | --- |
| C/C(CC(C)C)=N\N=C1/SCC(=O)N1Cc1ccc([N+](=O)[O-])cc1 | > 256 µg/mL |
| C/C(CC(C)C)=N\N=C1/SCC(=O)N1Cc1cccc2ccccc12 | > 256 µg/mL |

tested on: not listed separately; assay: Cytotoxicity against human Hep2 cells assessed as cell survival after 24 hrs by trypan blue exclusion method; type: cell-based, HEp-2; settings: not given
Method in brief: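 Hep2 cells grown in DMEM with 10% FBS and 1% streptomycin-penicillin at 37 °C, 5% CO2, used at 60-70% confluency. Seeded at 1 x 10^5/mL and exposed 24 h to five concentrations (0.05-100 µg/mL), DMSO ≤0.5%. Controls: medium alone, DMSO, 1 mM nitroprusside. Cells scraped, recovered 30 min, stained 1:1 with 0.4% Trypan blue, counted by two operators. Means of ≥3 independent experiments.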

| SMILES | CC50 at 24 h |
| --- | --- |
| C/C(CC(C)C)=N\N=C1/SCC(=O)N1Cc1ccc([N+](=O)[O-])cc1 | 32 µg/mL (≈ 91.8 µM) |
| C/C(CC(C)C)=N\N=C1/SCC(=O)N1Cc1cccc2ccccc12 | 95 µg/mL (≈ 269 µM) |

tested on: not listed separately; assay: Cytotoxicity against human Hep2 cells assessed as cell survival at 5 ug/ml after 24 hrs by trypan blue exclusion test (reference value: 87 to 94%); type: cell-based, HEp-2; settings: read-out: Survival

| SMILES | viability at 24 h, 5 ug/ml |
| --- | --- |
| C/C(CC(C)C)=N\N=C1/SCC(=O)N1Cc1ccc([N+](=O)[O-])cc1 | 82% |
| C/C(CC(C)C)=N\N=C1/SCC(=O)N1Cc1cccc2ccccc12 | 87.5% |

tested on: not listed separately; assay: Cytotoxicity against human Hep2 cells assessed as cell survival at 100 ug/ml after 24 hrs by trypan blue exclusion test (reference value: 87 to 94%); type: cell-based, HEp-2; settings: read-out: Survival

| SMILES | viability at 24 h, 100 ug/ml |
| --- | --- |
| C/C(CC(C)C)=N\N=C1/SCC(=O)N1Cc1ccc([N+](=O)[O-])cc1 | 0% |
| C/C(CC(C)C)=N\N=C1/SCC(=O)N1Cc1cccc2ccccc12 | 46% |

tested on: Klebsiella oxytoca; assay: Antibacterial activity against Klebsiella oxytoca after 18 to 22 hrs by broth microdilution method; type: functional; settings: not given; method in brief: as §1

| SMILES | MIC |
| --- | --- |
| C/C(CC(C)C)=N\N=C1/SCC(=O)N1Cc1ccc([N+](=O)[O-])cc1 | > 256 µg/mL |
| C/C(CC(C)C)=N\N=C1/SCC(=O)N1Cc1cccc2ccccc12 | > 256 µg/mL |

tested on: not listed separately; assay: Cytotoxicity against human Hep2 cells assessed as cell survival at 0.05 ug/ml after 24 hrs by trypan blue exclusion test (reference value: 87 to 94%); type: cell-based, HEp-2; settings: read-out: Survival

| SMILES | viability at 24 h, 0.05 ug/ml |
| --- | --- |
| C/C(CC(C)C)=N\N=C1/SCC(=O)N1Cc1ccc([N+](=O)[O-])cc1 | 93% |
| C/C(CC(C)C)=N\N=C1/SCC(=O)N1Cc1cccc2ccccc12 | 93.2% |

tested on: Candida tropicalis; assay: Antifungal activity against Candida tropicalis clinical isolate after 24 hrs by sabouraud dextrose broth based microdilution method; type: functional; settings: not given; method in brief: as §2

| SMILES | MIC |
| --- | --- |
| C/C(CC(C)C)=N\N=C1/SCC(=O)N1Cc1ccc([N+](=O)[O-])cc1 | 32 µg/mL (≈ 91.8 µM) |
| C/C(CC(C)C)=N\N=C1/SCC(=O)N1Cc1cccc2ccccc12 | 64 µg/mL (≈ 181 µM) |

tested on: Staphylococcus haemolyticus; assay: Antibacterial activity against Staphylococcus haemolyticus after 18 to 22 hrs by broth microdilution method; type: functional; settings: not given; method in brief: as §1

| SMILES | MIC |
| --- | --- |
| C/C(CC(C)C)=N\N=C1/SCC(=O)N1Cc1ccc([N+](=O)[O-])cc1 | > 256 µg/mL |
| C/C(CC(C)C)=N\N=C1/SCC(=O)N1Cc1cccc2ccccc12 | > 256 µg/mL |

tested on: Enterobacter sp.; assay: Antibacterial activity against Enterobacter sp. after 18 to 22 hrs by broth microdilution method; type: functional; settings: not given; method in brief: as §1

| SMILES | MIC |
| --- | --- |
| C/C(CC(C)C)=N\N=C1/SCC(=O)N1Cc1ccc([N+](=O)[O-])cc1 | > 256 µg/mL |
| C/C(CC(C)C)=N\N=C1/SCC(=O)N1Cc1cccc2ccccc12 | > 256 µg/mL |

tested on: Candida parapsilosis; assay: Antifungal activity against Candida parapsilosis clinical isolate after 24 hrs by sabouraud dextrose broth based microdilution method; type: functional; settings: Lodderomyces parapsilosis; method in brief: as §2

| SMILES | MIC |
| --- | --- |
| C/C(CC(C)C)=N\N=C1/SCC(=O)N1Cc1ccc([N+](=O)[O-])cc1 | 2 µg/mL (≈ 5.74 µM) |
| C/C(CC(C)C)=N\N=C1/SCC(=O)N1Cc1cccc2ccccc12 | 2 µg/mL (≈ 5.66 µM) |
